According to ChEMBL document CHEMBL1287697, “Receptor agonists of macrophage migration inhibitory factor” (Bioorg Med Chem Lett, 2010):
The source made the active and inactive calls. The rule behind the calls is not given here.

How the values were obtained:
[1] = target: T1, MIF/CD74 (Macrophage migration inhibitory factor and HLA-DR antigens-associated invariant chain) (Homo sapiens) (UniProt P14174+P04233); assay: (§1) Inhibition of human biotinylated MIF/CD74 interaction; assay type: protein assay
[2] = target: T2, Macrophage migration inhibitory factor (Homo sapiens, UniProt P14174); assay: (§2) Inhibition of human MIF tautomerase activity using 4-hydroxyphenylpyruvate as substrate
T2 sequence (P14174 whole entry): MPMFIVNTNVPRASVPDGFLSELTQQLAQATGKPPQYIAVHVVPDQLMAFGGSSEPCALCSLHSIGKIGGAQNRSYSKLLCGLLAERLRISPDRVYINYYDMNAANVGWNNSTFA
In short: (§3)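 Recombinant human MIF tautomerase activity with 4-hydroxyphenylpyruvate as substrate. Compounds were tested between 1 nM and 1 mM. Where inhibition plateaued below 50%, the maximum percent inhibition was reported.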

[3] = target: T3, MIF/CD74 (Macrophage migration inhibitory factor and HLA-DR antigens-associated invariant chain) (Homo sapiens, UniProt P14174+P04233); assay: as §1; assay type: protein assay
T3 sequence (P14174 whole entry): T2 sequence (P14174 whole entry)
T3 sequence (P04233 whole entry): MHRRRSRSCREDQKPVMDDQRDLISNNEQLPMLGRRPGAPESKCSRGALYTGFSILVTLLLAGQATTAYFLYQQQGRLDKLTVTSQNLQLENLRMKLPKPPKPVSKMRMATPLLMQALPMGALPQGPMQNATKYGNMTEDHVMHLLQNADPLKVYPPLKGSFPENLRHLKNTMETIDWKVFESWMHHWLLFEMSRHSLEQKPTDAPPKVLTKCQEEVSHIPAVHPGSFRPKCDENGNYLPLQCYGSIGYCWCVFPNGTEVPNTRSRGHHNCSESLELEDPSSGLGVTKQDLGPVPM

[4] = target: T1, MIF/CD74 (Macrophage migration inhibitory factor and HLA-DR antigens-associated invariant chain) (Homo sapiens); assay: Binding affinity to human biotinylated MIF/CD74 at 100 nM; assay type: protein assay
[5] = target: T1, MIF/CD74 (Macrophage migration inhibitory factor and HLA-DR antigens-associated invariant chain) (Homo sapiens); assay: Activation of human biotinylated MIF/CD74; assay type: protein assay
[6] = target: T4, Macrophage migration inhibitory factor (Homo sapiens) (UniProt P14174); assay: Agonist activity at human MIF tautomerase using 4-hydroxyphenylpyruvate as substrate at 100 uM; assay type: functional
T4 sequence (whole entry): T2 sequence (P14174 whole entry)

[7] = target: T4, Macrophage migration inhibitory factor (Homo sapiens); assay: Induction of MIF-dependent ERK1/2 phosphorylation in human fibroblast after 30 mins by Western blotting
[8] = target: T5, MIF/CD74 (Macrophage migration inhibitory factor and HLA-DR antigens-associated invariant chain) (Homo sapiens, UniProt P04233+P14174); assay: as §1; assay type: protein assay
T5 sequence (P14174 whole entry): T2 sequence (P14174 whole entry)
T5 sequence (P04233 whole entry): T3 sequence (P04233 whole entry)

[9] = target: T1, MIF/CD74 (Macrophage migration inhibitory factor and HLA-DR antigens-associated invariant chain) (Homo sapiens); assay: Binding affinity to human biotinylated MIF/CD74 at 500 nM; assay type: protein assay
[10] = target: T1, MIF/CD74 (Macrophage migration inhibitory factor and HLA-DR antigens-associated invariant chain) (Homo sapiens); assay: Binding affinity to human biotinylated MIF/CD74 at 150 nM; assay type: protein assay
[11] = target: T4, Macrophage migration inhibitory factor (Homo sapiens); assay: Inhibition of MIF-dependent ERK1/2 phosphorylation in human fibroblast after 30 mins by Western blotting
In short: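 MIF-dependent ERK1/2 phosphorylation was measured in human fibroblasts. Phospho-ERK1/2 and total ERK1/2 were detected by western blot. The phospho/total ratio was determined by densitometry across three separate experiments.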

[12] = target: T4, Macrophage migration inhibitory factor (Homo sapiens); assay: as §2; in short: as §3

Compound `Oc1ccc(-n2cc(Cc3ccccc3O)nn2)cc1` has an Imax [1] of 9% and an IC50 ([2]; read-out: IC50) of 1000 µM.

In the case of `COc1ccc(Cn2cc(-c3ccc(O)cc3)nn2)cc1`, the IC50 [3] is reported as “Not Active”.

In the case of `COc1cccc(Cc2cn(-c3ccc(O)cc3)nn2)c1OC`, the IC50 [3] is reported as “Not Active”.

`Oc1ccc(Cc2cn(-c3ccc(O)cc3)nn2)cc1` gave an Imax [1] of 23% and an IC50 ([2]; read-out: IC50) of 690 µM.

For `Cc1ccccc1Cn1cc(-c2ccc(O)cc2)nn1`, the IC50 [3] was “Not Active”.

For `Oc1ccc(-n2cc(-c3cccc4ccccc34)nn2)cc1`, the IC50 [3] was “Not Active”.

`Oc1ccc(-c2cn(Cc3cccnc3)nn2)cc1` gave an Imax [1] of 20%.

`COc1ccc(Cc2cn(-c3ccc(O)cc3)nn2)cc1` gave an Imax [1] of 36%.

In the case of `Oc1ccc(-n2cc(-c3cccnc3)nn2)cc1`, the Activity [4] is reported as 100%, the Activity [5] is reported as 23% and the Activity [6] is reported as “Active”. For the same compound, the Activity [7] was “Active”.

For `O=C(O)c1cccc(Cn2cc(-c3ccc(O)cc3)nn2)c1`, the IC50 [3] was “Not Active”.

`COC(=O)c1cccc(Cn2cc(-c3ccc(O)cc3)nn2)c1` was tested, and the IC50 [8] was 1.2 µM and the IC50 ([2]; read-out: IC50) was 2.5 µM.

`COc1ccccc1Cn1cc(-c2ccc(O)cc2)nn1` was tested, and the Activity [9] was 40%, the Activity [5] was 31% and the Activity [6] was “Active”. The Activity [7] was “Active”.

In the case of `Oc1ccc(-n2cc(-c3cncc4ccccc34)nn2)cc1`, the Activity [10] is reported as 100%, the Activity [5] is reported as 39% and the Activity [6] is reported as “Active”. For the same compound, the Activity [7] was “Active”.

`Oc1ccc(-n2cc(Cc3ccccc3)nn2)cc1` was tested, and the IC50 [8] was 3.5 µM.

Work on `COc1cccc(Cn2cc(-c3ccc(O)cc3)nn2)c1` yielded an IC50 [8] of 50 µM.

`COc1cccc(Cn2cc(-c3ccc(O)cc3)nn2)c1OC` was tested, and the IC50 [8] was 0.9 µM, the IC50 ([2]; read-out: IC50) was 0.75 µM and the inhibition [11] was “Active”.

With `Oc1ccc(-n2cc(Cc3cccc(O)c3)nn2)cc1` the IC50 [3] was “Not Active” and the IC50 [2] was “Not Active”.

In the case of `COc1ccc(Cc2cn(-c3ccc(O)cc3)nn2)cc1OC`, the Imax [1] is reported as 22%.

`Oc1ccc(-c2cn(-c3cccnc3)nn2)cc1` was tested, and the Imax [1] was 16%.

In the case of `Cc1cccc(Cn2cc(-c3ccc(O)cc3)nn2)c1`, the IC50 [3] is reported as “Not Active”.

`Oc1ccc(-c2cn(-c3cccc4ccccc34)nn2)cc1` was tested, and the Imax [1] was 23%.

`Cc1cccc(Cc2cn(-c3ccc(O)cc3)nn2)c1` showed an Imax [1] of 30%.

Work on `COc1cccc(Cc2cn(-c3ccc(O)cc3)nn2)c1` yielded an Imax [1] of 8% and an Imax [12] of 40%.

In the case of `COc1ccccc1Cc1cn(-c2ccc(O)cc2)nn1`, the Imax [1] is reported as 14% and the Imax [12] is reported as 35%.

`Oc1ccc(-c2cn(Cc3ccccc3)nn2)cc1` was tested, and the IC50 [3] was “Not Active”.

`Oc1ccc(-c2cn(-c3cncc4ccccc34)nn2)cc1` was tested, and the Imax [1] was 12%.

`Oc1ccc(-c2cn(Cc3ccccn3)nn2)cc1` was tested, and the Imax [1] was 30%.
